Data taken from ChEMBL document CHEMBL1133135, “Grignard-mediated synthesis and preliminary biological evaluation of novel 3-substituted farnesyl diphosphate analogues” (Bioorg Med Chem Lett, 2000).

Biological target: Protein farnesyltransferase (Homo sapiens, UniProt P49354+P49356)
Test: Inhibitory activity against recombinant mammalian protein Farnesyltransferase expressed in baculovirus
How it was run: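 Recombinant mammalian FTase, baculovirus-expressed and purified, assayed continuously by fluorescence with dansyl-GCVLS-OH as peptide cosubstrate and the FPP analogue as isoprenoid. IC50 is taken from the decrease in activity with rising analogue concentration. Analogue concentrations were verified by phosphate analysis.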

Going from `CCC(C)/C(=C\COP(=O)(O)OP(=O)(O)O)CC/C=C(\C)CCC=C(C)C` (stereo not drawn) to `CC(C)=CCC/C(C)=C/CC/C(=C/COP(=O)(O)OP(=O)(O)O)C(C)C`, the IC50 falls from 102 nM to 35 nM (2.9-fold). The second is the more potent here.

Compared with `CCC/C(=C\COP(=O)(O)OP(=O)(O)O)CC/C=C(\C)CCC=C(C)C`, `CC(C)=CCC/C(C)=C/CC/C(=C/COP(=O)(O)OP(=O)(O)O)CC(C)C` is 1.6-fold lower in IC50: 453 nM for the first, 290 nM for the second.

Going from `CC(C)=CCC/C(C)=C/CC/C(=C/COP(=O)(O)OP(=O)(O)O)CC(C)(C)C` to `C=CC/C(=C\COP(=O)(O)OP(=O)(O)O)CC/C=C(\C)CCC=C(C)C`, the IC50 falls from 6600 nM to 119 nM (55-fold). The second is the more potent here.

Compared with `CC(C)=CCC/C(C)=C/CC/C(=C/COP(=O)(O)OP(=O)(O)O)c1ccc(F)cc1`, `C=C(C)/C(=C\COP(=O)(O)OP(=O)(O)O)CC/C=C(\C)CCC=C(C)C` is 560-fold lower in IC50: 10100 nM for the first, 18 nM for the second.
